Assay results published in ChEMBL document CHEMBL2169827, “4-Oxo-1,4-dihydropyridines as selective CB₂ cannabinoid receptor ligands. Part 2: discovery of new agonists endowed with protective effect against experimental colitis” (J Med Chem, 2012).
pEC50, pKi: −log10 of the molar value. Active and inactive are the calls of the source. The calls are words filed in the database; no cut-off is given here.

Key:
[1] = molecular target: T1, Cannabinoid receptor 2 (Homo sapiens, UniProt P34972); assay: Displacement of [3H]-CP55940 from human recombinant CB2 receptor expressed in CHO cells membrane at 1 uM by scintillation counting; type: cell membranes
Procedure, shortened: (§1)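 Competitive radioligand displacement with [3H]-CP-55,940 at human CB1 or CB2; single-point screen at 1 μM, specific displacement recorded.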

[2] = molecular target: T2, Cannabinoid receptor 1 (Homo sapiens, UniProt P21554); assay: Displacement of [3H]-CP55940 from human recombinant CB1 receptor expressed in CHO cells membrane by scintillation counting; type: cell membranes
[3] = molecular target: T1, Cannabinoid receptor 2; assay: Agonist activity at human recombinant CB2 receptor expressed in CHO cells membrane by [35S]-GTPgammaS assay; type: functional, cell membranes
[4] = tested on: Mus musculus; assay: Anticolitis activity in TNBS-induced C57Bl6 mouse experimental colitis model assessed as reduction colitis macroscopic scores at 10 mg/kg, ip qd dosed 3 days before colitis induction; type: functional; design: scale not given: the % may be the effect or the level left; settings: route intraperitoneal
Procedure, shortened: (§2)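 TNBS colitis in mice; test agent given ip once daily at 10 mg/kg; mice killed three days after TNBS and colon inflammation parameters assessed; 10 mice per group, mean ± SEM, compared with TNBS plus vehicle.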

[5] = molecular target: T2, Cannabinoid receptor 1; assay: Displacement of [3H]-CP55940 from human recombinant CB1 receptor expressed in CHO cells membrane at 1 uM by scintillation counting; type: cell membranes; procedure, shortened: as §1
[6] = molecular target: T1, Cannabinoid receptor 2; assay: Displacement of [3H]-CP55940 from human recombinant CB2 receptor expressed in CHO cells membrane by scintillation counting; type: cell membranes
[7] = species on record: Homo sapiens; assay: Selectivity index, ratio of Ki for human recombinant CB1 receptor to KI for human recombinant CB2 receptor
Procedure, shortened: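 Ki at hCB1 and hCB2 from [3H]-CP-55,940 competitive displacement; ratio CB1 Ki/CB2 Ki. Ki at CB1 determined only when 1 μM screen gave >60% displacement.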

[8] = Permeability from apical to basolateral side in human Caco2 cells at 10 uM incubated for 60 mins; type: ADME, cell-based; settings: Caco-2, read-out: permeability
Procedure, shortened: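 Caco-2 permeability: compound at 10 μM, samples at 0 and 60 min.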

[9] = tested on: Mus musculus; assay: Effect on IL-1beta mRNA expression in TNBS-induced C57Bl6 mouse experimental colitis model at 10 mg/kg, ip qd dosed 3 days before colitis induction by real-time PCR method; type: functional, organism-based; design: dose 10 mg/kg; procedure, shortened: as §2
[10] = Fraction unbound in human plasma at 37 degC by equilibrium dialysis method; type: ADME, cell-free
Procedure, shortened: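 Plasma protein binding by equilibrium dialysis at 37 °C; free fraction reported.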

[11] = Stability in human liver microsomes assessed as compound remaining at 1 uM incubated for 60 mins; type: ADME, Microsome; settings: read-out: Stability
Procedure, shortened: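 Incubation at 1 μM with human liver microsomes (0.3 mg/mL), 0 and 60 min; percent parent remaining at 60 min.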

[12] = molecular target: MDR1 (ABCB1, P-glycoprotein) (Homo sapiens, UniProt P08183); assay: Inhibition of MDR1 expressed in MDCK2 cells at 10 uM by calcein AM accumulation assay; type: cell-based, MDCK-II; settings: dog, MDCK2 cells expressing MDR1, probe calcein AM
Procedure, shortened: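 P-gp interaction tested in MDR1-MDCKII cells via cellular uptake of calcein AM.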

[13] = Intrinsic clearance in mouse liver microsomes at 1 uM; type: ADME, Microsome; settings: read-out: CLH
[14] = tested on: Mus musculus; assay: Anticolitis activity in TNBS-induced C57Bl6 mouse experimental colitis model assessed as reduction colitis histological scores at 10 mg/kg, ip qd dosed 3 days before colitis induction (reference value: 4.9 score); type: functional; settings: route intraperitoneal; procedure, shortened: as §2
[15] = tested on: Mus musculus; assay: Anticolitis activity in TNBS-induced C57Bl6 mouse experimental colitis model assessed as MPO activity at 10 mg/kg, ip qd dosed 3 days before colitis induction (reference value: 73.7%) score); type: functional; settings: route intraperitoneal; procedure, shortened: as §2
[16] = tested on: Mus musculus; assay: Effect on TNFalpha mRNA expression in TNBS-induced C57Bl6 mouse experimental colitis model at 10 mg/kg, ip qd dosed 3 days before colitis induction by real-time PCR method; type: functional, organism-based; design: dose 10 mg/kg; procedure, shortened: as §2

T2 sequence (P21554 whole entry): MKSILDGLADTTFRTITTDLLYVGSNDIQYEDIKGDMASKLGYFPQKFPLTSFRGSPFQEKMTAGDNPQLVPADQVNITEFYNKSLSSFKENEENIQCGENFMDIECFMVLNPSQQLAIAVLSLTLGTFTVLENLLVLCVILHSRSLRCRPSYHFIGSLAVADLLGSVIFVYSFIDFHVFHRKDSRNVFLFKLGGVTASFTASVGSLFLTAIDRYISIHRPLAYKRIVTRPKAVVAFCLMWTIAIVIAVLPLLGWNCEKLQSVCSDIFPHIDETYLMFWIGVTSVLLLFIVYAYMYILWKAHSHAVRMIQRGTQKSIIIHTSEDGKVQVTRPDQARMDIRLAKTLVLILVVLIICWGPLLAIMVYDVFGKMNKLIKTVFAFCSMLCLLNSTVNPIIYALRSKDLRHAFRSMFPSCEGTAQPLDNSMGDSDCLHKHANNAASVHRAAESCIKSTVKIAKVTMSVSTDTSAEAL
T1 sequence (P34972 whole entry): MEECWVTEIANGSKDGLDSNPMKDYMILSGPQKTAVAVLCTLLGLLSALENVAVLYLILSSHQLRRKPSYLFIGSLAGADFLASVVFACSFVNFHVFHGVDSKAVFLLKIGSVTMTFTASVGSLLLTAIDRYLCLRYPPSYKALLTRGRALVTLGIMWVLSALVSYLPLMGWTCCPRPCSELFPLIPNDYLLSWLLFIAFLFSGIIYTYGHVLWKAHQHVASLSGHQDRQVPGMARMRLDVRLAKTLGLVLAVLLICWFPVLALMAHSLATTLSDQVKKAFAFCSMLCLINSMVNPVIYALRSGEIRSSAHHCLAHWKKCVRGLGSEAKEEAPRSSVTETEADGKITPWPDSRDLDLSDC
Sequence of MDR1 (ABCB1, P-glycoprotein) (P08183 whole entry): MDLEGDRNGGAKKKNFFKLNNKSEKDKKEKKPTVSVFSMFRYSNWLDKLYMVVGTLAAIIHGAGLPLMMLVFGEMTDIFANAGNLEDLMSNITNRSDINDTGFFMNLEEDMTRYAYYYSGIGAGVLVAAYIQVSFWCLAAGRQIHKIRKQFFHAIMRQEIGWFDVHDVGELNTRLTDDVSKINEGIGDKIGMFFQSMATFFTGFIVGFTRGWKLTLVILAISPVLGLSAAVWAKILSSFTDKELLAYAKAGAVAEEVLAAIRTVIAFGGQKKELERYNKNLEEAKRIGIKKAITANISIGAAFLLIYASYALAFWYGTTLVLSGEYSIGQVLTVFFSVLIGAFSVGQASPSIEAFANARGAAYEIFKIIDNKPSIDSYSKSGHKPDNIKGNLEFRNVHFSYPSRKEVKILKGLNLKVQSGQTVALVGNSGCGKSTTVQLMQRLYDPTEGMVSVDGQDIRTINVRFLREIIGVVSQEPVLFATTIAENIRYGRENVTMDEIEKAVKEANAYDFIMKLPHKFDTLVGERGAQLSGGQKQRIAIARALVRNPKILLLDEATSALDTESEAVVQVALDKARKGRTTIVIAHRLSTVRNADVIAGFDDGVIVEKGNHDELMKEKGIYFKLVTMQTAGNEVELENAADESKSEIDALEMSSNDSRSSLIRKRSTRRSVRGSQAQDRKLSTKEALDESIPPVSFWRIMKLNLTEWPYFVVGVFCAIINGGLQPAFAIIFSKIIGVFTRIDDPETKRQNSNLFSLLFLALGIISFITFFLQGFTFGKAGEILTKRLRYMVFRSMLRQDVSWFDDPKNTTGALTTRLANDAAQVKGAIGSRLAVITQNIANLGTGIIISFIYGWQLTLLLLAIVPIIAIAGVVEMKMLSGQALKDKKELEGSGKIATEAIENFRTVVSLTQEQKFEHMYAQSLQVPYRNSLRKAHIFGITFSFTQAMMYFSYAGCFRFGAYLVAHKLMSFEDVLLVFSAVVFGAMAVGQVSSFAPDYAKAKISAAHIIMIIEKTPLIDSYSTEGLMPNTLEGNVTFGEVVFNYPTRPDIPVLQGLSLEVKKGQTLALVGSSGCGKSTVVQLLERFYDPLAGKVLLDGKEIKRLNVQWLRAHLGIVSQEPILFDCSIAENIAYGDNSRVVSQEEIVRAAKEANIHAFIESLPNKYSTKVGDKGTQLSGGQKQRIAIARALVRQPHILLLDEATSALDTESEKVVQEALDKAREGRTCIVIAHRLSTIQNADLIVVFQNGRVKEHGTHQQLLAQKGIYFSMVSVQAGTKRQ

| SMILES | Activity [1] [%] | pKi [2] | pEC50 [3] | Activity [4] [%] | Activity [5] [%] | pKi [6] | further results |
| --- | --- | --- | --- | --- | --- | --- | --- |
| CCCCCn1cc(C(=O)NC(C)C23CC4CC(CC(C4)C2)C3)c(=O)cc1C(C)(C)C (racemic) | > 60 | 6.26 | 7.33 | 60 | > 60 | 8.05 |  |
| C/C=C\n1cc(C(=O)NC23CC4CC(CC(C4)C2)C3)c(=O)cc1C | > 60 |  |  |  | > 60 | < 6.00 |  |
| CCCCCn1cc(C(=O)NC23CC4CC(CC(C4)C2)C3)c(=O)c(-c2ccc(CC)cc2)c1C | > 60 | < 6.00 | 7.40 |  | > 60 | 7.27 |  |
| CCCCCn1cc(C(=O)NC23CC4CC(CC(C4)C2)C3)c(=O)c(-c2cccc(C#N)c2)c1C | > 60 |  |  |  | > 60 | < 6.00 |  |
| CCCCCn1cc(C(=O)NCC2CC2)c(=O)cc1C(C)(C)C | > 60 | 6.75 | 7.56 | 74.9 | > 60 | 7.85 | Ratio Ki [7]: > 10 |
| CCCCCn1cc(C(=O)NCC2CC2)c(=O)cc1C | > 60 |  |  |  | > 60 | < 6.00 |  |
| Cc1cc(=O)c(C(=O)NC23CC4CC(CC(C4)C2)C3)cn1CCC1CCOCC1 | > 60 |  |  |  | > 60 | 6.71 |  |
| CCCCCn1cc(C(=O)NN2CCCCC2)c(=O)cc1C | > 60 |  |  |  | > 60 | < 6.00 |  |
| CCCCCn1cc(C(=O)NC23CC4CC(CC(C4)C2)C3)c(=O)c(C2CC2)c1C | > 60 | 6.98 | 7.05 |  | > 60 | 7.87 |  |
| CCCCCn1cc(C(=O)NC23CC4CC(CC(C4)C2)C3)c(=O)c(I)c1C | > 60 | 6.71 | 7.92 |  | > 60 | 7.68 |  |
| CCCCCn1cc(C(=O)Nc2ccccc2)c(=O)cc1C(C)(C)C | > 60 | 7.06 | 8.08 |  | > 60 | 8.04 |  |
| Cc1cc(=O)c(C(=O)NC23CC4CC(CC(C4)C2)C3)cn1CC1OCCO1 | > 60 |  |  |  | > 60 | < 6.00 |  |
| CCCCCn1cc(C(=O)NC2C3CC4CC(C3)CC2C4)c(=O)cc1C (stereo unspecified) | > 60 | < 6.00 | 7.42 | 74.9 | > 60 | 9.59 | Ratio Ki [7]: > 3850 |
| Cc1cc(=O)c(C(=O)NC23CC4CC(CC(C4)C2)C3)cn1CC1CCOCC1 | > 60 | < 6.00 | 7.32 | 66.3 | > 60 | 7.62 | Ratio Ki [7]: > 10 |
| CCCCCn1cc(C(=O)NC23CC4CC(CC(C4)C2)C3)c(=O)c(-c2cccc(C(C)=O)c2)c1C | > 60 |  |  |  | > 60 | < 6.00 |  |
| CCCCCn1cc(C(=O)NCC23CC4CC(CC(C4)C2)C3)c(=O)cc1C(C)(C)C | > 60 | < 6.00 | 7.31 | 62.2 | > 60 | 7.99 |  |
| CCCCCn1cc(C(=O)NC(C)C23CC4CC(CC(C4)C2)C3)c(=O)cc1C (racemic) | > 60 | < 6.00 | 7.07 | 74.9 | > 60 | 8.19 | Ratio Ki [7]: > 10 |
| COC(Cn1cc(C(=O)NC23CC4CC(CC(C4)C2)C3)c(=O)cc1C)OC | > 60 |  |  |  | > 60 | < 6.00 |  |
| CCCCCn1cc(C(=O)NC2C3CC4CC(C3)CC2C4)c(=O)cc1C(C)(C)C (stereo unspecified) | > 60 | 6.25 | 6.34 | 51.5 | > 60 | 8.02 |  |
| CCCCCn1cc(C(=O)NC23CC4CC(CC(C4)C2)C3)c(=O)c(-c2ccncc2)c1C | > 60 | < 6.00 | 6.94 | 61.4 | > 60 | 7.44 | Papp A→B at 1 h, 10 µM [8]: 49.9 ×10⁻⁶ cm/s; Activity [9]: inactive; Ratio Ki [7]: > 10; fraction unbound [10]: 0.07; remaining at 1 h, 1 µM [11]: 1%; inhibition at 10 µM [12]: 33.7%; microsomal CLint at 1 µM [13]: > 200 µL/min/mg; Activity [14]: 3.1; Activity [15]: 34.1%; Activity [16]: inactive |
| Cc1cc(=O)c(C(=O)NC23CC4CC(CC(C4)C2)C3)cn1CCCC(F)(F)F | > 60 | < 6.00 | 7.76 | 65.1 | > 60 | 9.55 | Ratio Ki [7]: > 3570 |
| CCCCCn1cc(C(=O)NC2CCCCC2)c(=O)cc1C | > 60 | < 6.00 | 7.30 | 74.9 | > 60 | 7.61 | Ratio Ki [7]: > 10 |
| CCCCCn1cc(C(=O)NC(C)C)c(=O)cc1C | > 60 |  |  |  | > 60 | < 6.00 |  |
| CCCCCn1cc(C(=O)NC23CC4CC(CC(C4)C2)C3)c(=O)c(-c2ccccc2)c1C | > 60 |  |  |  | > 60 | 6.72 |  |
| CCCCCn1cc(C(=O)Nc2ccccc2)c(=O)cc1C | > 60 |  |  |  | > 60 | < 6.00 |  |
| Cc1cc(=O)c(C(=O)NC23CC4CC(CC(C4)C2)C3)cn1CCC1OCCO1 | > 60 |  |  |  | > 60 | < 6.00 |  |
| CCCCCn1cc(C(=O)NC23CC4CC(CC(C4)C2)C3)c(=O)cc1C(C)(C)C |  |  |  | 19.3 |  |  | Papp A→B at 1 h, 10 µM [8]: 9.8 ×10⁻⁶ cm/s; fraction unbound [10]: 0.01; remaining at 1 h, 1 µM [11]: 1%; inhibition at 10 µM [12]: 94.5%; microsomal CLint at 1 µM [13]: > 200 µL/min/mg |
| CCCCCn1cc(C(=O)NCC23CC4CC(CC(C4)C2)C3)c(=O)cc1C | > 60 | < 6.00 | 7.27 | 55.9 | > 60 | 7.82 | Ratio Ki [7]: > 10 |
| COCCCn1cc(C(=O)NC23CC4CC(CC(C4)C2)C3)c(=O)cc1C | > 60 |  |  |  | > 60 | < 6.00 |  |
| CCCCCn1cc(C(=O)NC23CC4CC(CC(C4)C2)C3)c(=O)c(-c2ccc(C)cc2)c1C | > 60 |  |  |  | > 60 | < 6.00 |  |
